≈ marks a conversion by molar mass, not a printed value.
Columns and labels:
Type in all cases: functional
[1] = test system: Mycobacterium tuberculosis; test: Antimicrobial activity against Mycobacterium tuberculosis 32C2 harboring embB497 CAG-CGG(Gln-Arg) mutation in embCAB gene after 4 weeks by Bactec 460TB method
How it was run: (§1)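 EMB MIC by radiometric Bactec 460TB liquid method for clones from strain 210. The clones were selected on 7H10 containing 8, 16 or 32 µg/ml EMB final (~10^9 cells plated, 37°C, 4 weeks), then subcultured in 7H9 without EMB before MIC testing. embCAB was genotyped.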

[2] = test system: Mycobacterium tuberculosis; test: Antimicrobial activity against Mycobacterium tuberculosis 32C3 harboring embB497 CAG-CGG(Gln-Arg) mutation in embCAB gene after 4 weeks by Bactec 460TB method; how it was run: as §1
[3] = test system: Mycobacterium tuberculosis; test: Antimicrobial activity against Mycobacterium tuberculosis 16C14 harboring embB445 CAG-CGG(Gln-Arg) mutation in embCAB gene after 4 weeks by 7H agar proportion method
How it was run: (§2)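 EMB MIC by 7H10 agar proportion for clones selected from M. tuberculosis strain 210. About 10^9 cells from liquid culture (OD600 ~1.5, resuspended in 7H9) were plated on 7H10 with EMB at 8, 16 or 32 µg/ml final, incubated 37°C for 4 weeks. Colonies were subcultured in EMB-free 7H9 before testing, and embCAB was genotyped.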

[4] = test system: Mycobacterium tuberculosis; test: Antimicrobial activity against Mycobacterium tuberculosis 32C4 harboring embB497 CAG-CGG(Gln-Arg) mutation in embCAB gene after 4 weeks by Bactec 460TB method
[5] = test system: Mycobacterium tuberculosis; test: Antimicrobial activity against Mycobacterium tuberculosis 8C7 harboring embB445 CAG-CGG(Gln-Arg) mutation in embCAB gene after 4 weeks by Bactec 460TB method; how it was run: as §1
[6] = test system: Mycobacterium tuberculosis; test: Antimicrobial activity against Mycobacterium tuberculosis harboring mutation in embB306 gene after 4 weeks
[7] = test system: Mycobacterium tuberculosis; test: Antimicrobial activity against Mycobacterium tuberculosis 32C1 harboring embB445 CAG-CGG(Gln-Arg) mutation in embCAB gene after 4 weeks by Bactec 460TB method; how it was run: as §1
[8] = test system: Mycobacterium tuberculosis; test: Antimicrobial activity against Mycobacterium tuberculosis 8C7 harboring embB445 CAG-CGG(Gln-Arg) mutation in embCAB gene after 4 weeks by 7H agar proportion method; how it was run: as §2
[9] = test system: Mycobacterium tuberculosis; test: Antimicrobial activity against Mycobacterium tuberculosis 16C7 harboring embB445 CAG-CGG(Gln-Arg) mutation in embCAB gene after 4 weeks by Bactec 460TB method; how it was run: as §1
[10] = test system: Mycobacterium tuberculosis; test: Antimicrobial activity against Mycobacterium tuberculosis NJT210GAC harboring embB406 GGC-GAC(Gly-Asp) mutation in embB gene after 4 weeks
How it was run: (§3)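 Isogenic embB mutants made by allelic exchange in strain 210. PCR-built fragments carried the codon of interest; double-crossover colonies were screened by molecular beacon assay and confirmed by direct embB sequencing. MICs of EMB, INH and RIF were determined by radiometric Bactec 460TB and 7H10 agar proportion, alongside parent 210.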

[11] = test system: Mycobacterium tuberculosis; test: Antimicrobial activity against Mycobacterium tuberculosis 16C16 harboring embB1024 GAC-AAC(Asp-Asn) mutation in embCAB gene after 4 weeks by 7H agar proportion method; how it was run: as §2
[12] = test system: Mycobacterium tuberculosis; test: Antimicrobial activity against Mycobacterium tuberculosis 16C15 harboring embB497 CAG-CGG(Gln-Arg) mutation in embCAB gene after 4 weeks by Bactec 460TB method; how it was run: as §1
[13] = test system: Mycobacterium tuberculosis; test: Antimicrobial activity against Mycobacterium tuberculosis 16C9 harboring embB497 CAG-CGG(Gln-Arg) mutation in embCAB gene after 4 weeks by Bactec 460TB method; how it was run: as §1
[14] = test system: Mycobacterium tuberculosis; test: Antimicrobial activity against Mycobacterium tuberculosis NJT210TGC harboring embB406 GGC-TGC(Gly-Cys) mutation in embB gene after 4 weeks; how it was run: as §3
[15] = test system: Mycobacterium tuberculosis; test: Antimicrobial activity against Mycobacterium tuberculosis 16C11 harboring embB397 CCG-TCG(Pro-Ser) mutation in embCAB gene after 4 weeks by Bactec 460TB method; how it was run: as §1
[16] = test system: Mycobacterium tuberculosis; test: Antimicrobial activity against Mycobacterium tuberculosis 32C1 harboring embB445 CAG-CGG(Gln-Arg) mutation in embCAB gene after 4 weeks by 7H agar proportion method; how it was run: as §2
[17] = test system: Mycobacterium tuberculosis; test: Antimicrobial activity against Mycobacterium tuberculosis NJT210CGG harboring embB497 CAG-CGG(Gln-Arg) mutation in embB gene after 4 weeks; how it was run: as §3
[18] = test system: Mycobacterium tuberculosis; test: Antimicrobial activity against Mycobacterium tuberculosis 16C14 harboring embB445 CAG-CGG(Gln-Arg) mutation in embCAB gene after 4 weeks by Bactec 460TB method; how it was run: as §1
[19] = test system: Mycobacterium tuberculosis; test: Antimicrobial activity against Mycobacterium tuberculosis 8C5 harboring embC13 CGG-CTG(Arg-Leu) mutation in embCAB gene after 4 weeks by Bactec 460TB method; how it was run: as §1
[20] = test system: Mycobacterium tuberculosis; test: Antimicrobial activity against Mycobacterium tuberculosis 16C11 harboring embB397 CCG-TCG(Pro-Ser) mutation in embCAB gene after 4 weeks by 7H agar proportion method; how it was run: as §2
[21] = test system: Mycobacterium tuberculosis; test: Antimicrobial activity against Mycobacterium tuberculosis NJT210TCC harboring embB406 GGC-TCC(Gly-Ser) mutation in embB gene after 4 weeks; how it was run: as §3
[22] = test system: Mycobacterium tuberculosis; test: Antimicrobial activity against Mycobacterium tuberculosis 32C5 harboring embB324 GGC-CGC(Gly-Arg) mutation in embCAB gene after 4 weeks by 7H agar proportion method; how it was run: as §2
[23] = test system: Mycobacterium tuberculosis; test: Antimicrobial activity against Mycobacterium tuberculosis 8C5 harboring embC13 CGG-CTG(Arg-Leu) mutation in embCAB gene after 4 weeks by 7H agar proportion method; how it was run: as §2
[24] = test system: Mycobacterium tuberculosis; test: Antimicrobial activity against Mycobacterium tuberculosis 16C16 harboring embB1024 GAC-AAC(Asp-Asn) mutation in embCAB gene after 4 weeks by Bactec 460TB method; how it was run: as §1
[25] = test system: Mycobacterium tuberculosis; test: Antimicrobial activity against Mycobacterium tuberculosis NJT210GCC harboring embB406 GGC-GCC(Gly-Ala) mutation in embB gene after 4 weeks; how it was run: as §3
[26] = test system: Mycobacterium tuberculosis; test: Antimicrobial activity against Mycobacterium tuberculosis 32C5 harboring embB324 GGC-CGC(Gly-Arg) mutation in embCAB gene after 4 weeks by Bactec 460TB method; how it was run: as §1

Molecule CC[C@@H](CO)NCCN[C@@H](CC)CO [ETHAMBUTOL] has an MIC [1] of 12 µg/mL (≈ 58.7 µM), an MIC [2] of 12 µg/mL (≈ 58.7 µM) and an MIC [3] of 16 µg/mL (≈ 78.3 µM). For the same molecule, the MIC [4] was 4 µg/mL (≈ 19.6 µM), the MIC [5] was 2 µg/mL (≈ 9.79 µM) and the MIC [6] was >20 µg/mL. For the same molecule, the MIC [7] was 2 µg/mL (≈ 9.79 µM), the MIC [8] was 4 µg/mL (≈ 19.6 µM) and the MIC [9] was 8 µg/mL (≈ 39.2 µM). It also gave an MIC [10] of 7 µg/mL (≈ 34.3 µM), an MIC [11] of 8 µg/mL (≈ 39.2 µM) and an MIC [12] of 12 µg/mL (≈ 58.7 µM). For the same molecule, the MIC [13] was 12 µg/mL (≈ 58.7 µM), the MIC [14] was 7 µg/mL (≈ 34.3 µM) and the MIC [15] was 5 µg/mL (≈ 24.5 µM). The MIC [16] was 6 µg/mL (≈ 29.4 µM), the MIC [17] was 12 µg/mL (≈ 58.7 µM) and the MIC [18] was 8 µg/mL (≈ 39.2 µM). It also gave an MIC [19] of 4 µg/mL (≈ 19.6 µM), an MIC [20] of 8 µg/mL (≈ 39.2 µM) and an MIC [21] of 6 µg/mL (≈ 29.4 µM). For the same molecule, the MIC [22] was 8 µg/mL (≈ 39.2 µM), the MIC [23] was 8 µg/mL (≈ 39.2 µM) and the MIC [24] was 3 µg/mL (≈ 14.7 µM). It also gave an MIC [25] of 7 µg/mL (≈ 34.3 µM) and an MIC [26] of 8 µg/mL (≈ 39.2 µM).

For NNC(=O)c1ccncc1 [ISONIAZID], the MIC [10] was 0.05 µg/mL (≈ 0.365 µM), the MIC [14] was 0.05 µg/mL (≈ 0.365 µM) and the MIC [17] was 0.05 µg/mL (≈ 0.365 µM). It also gave an MIC [21] of 0.05 µg/mL (≈ 0.365 µM) and an MIC [25] of 0.05 µg/mL (≈ 0.365 µM).

In the case of CO[C@H]1/C=C/O[C@@]2(C)Oc3c(C)c(O)c4c(O)c(c(/C=N/N5CCN(C)CC5)c(O)c4c3C2=O)NC(=O)/C(C)=C\C=C\[C@H](C)[C@H](O)[C@@H](C)[C@@H](O)[C@@H](C)[C@H](OC(C)=O)[C@@H]1C [RIFAMPIN], the MIC [10] is reported as 0.05 µg/mL (≈ 0.0608 µM), the MIC [14] is reported as 0.05 µg/mL (≈ 0.0608 µM) and the MIC [17] is reported as 0.05 µg/mL (≈ 0.0608 µM). For the same molecule, the MIC [21] was 0.05 µg/mL (≈ 0.0608 µM) and the MIC [25] was 0.05 µg/mL (≈ 0.0608 µM).

Reference: ChEMBL document CHEMBL1212742 (2010)
